Reference: ChEMBL document CHEMBL1124865, “Synthesis and biological evaluation of a series of parenteral 3'-quaternary ammonium cephalosporins” (J Med Chem, 1990)
≈ marks a conversion by molar mass, not a printed value.

What was measured:
Assay type in all cases: functional
Enterobacter cloacae [1] = experiment: Antibacterial activity against Enterobacter cloacae 265A; settings: Enterobacter cloacae; read-out: MIC
Escherichia coli [2] = experiment: Antibacterial activity against Escherichia coli EC14; settings: Escherichia coli; read-out: MIC
Cavia porcellus [3] = organism: Cavia porcellus; experiment: In vitro relative anticholinergic potential in isolated guinea pig trachea
How it was run: (§1)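 Guinea pig trachea in Krebs' solution at 37.5 °C, 95% O2/5% CO2, pH 7.4, 2 g resting tension. Cumulative carbachol log dose-response curve (3-fold steps) run before and 30 min after adding antagonist at 1 mM. […] Tukey test on log2 dose ratios.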

Cavia porcellus [4] = organism: Cavia porcellus; experiment: In vitro relative anticholinergic activity in isolated guinea pig trachea; settings: read-out: pA2 (converted); how it was run: as §1
Klebsiella pneumoniae [5] = experiment: microbe, parasite or virus in culture; settings: Klebsiella pneumoniae; read-out: MIC
Pseudomonas aeruginosa [6] = experiment: Antibacterial activity against Pseudomonas aeruginosa X528; settings: Pseudomonas aeruginosa; read-out: MIC
Pseudomonas aeruginosa [7] = experiment: Antibacterial activity against Pseudomonas aeruginosa PS18; settings: Pseudomonas aeruginosa; read-out: MIC
Staphylococcus aureus [8] = experiment: Antibacterial activity against penicillin G resistance Staphylococcus aureus; settings: Staphylococcus aureus; read-out: MIC
Staphylococcus aureus [9] = experiment: Antibacterial activity against penicillin G susceptible Staphylococcus aureus; settings: Staphylococcus aureus; read-out: MIC
Streptococcus pneumoniae = experiment: Antibacterial activity against Streptococcus pneumoniae; settings: Streptococcus pneumoniae; read-out: MIC
Serratia marcescens = experiment: Antibacterial activity against Serratia marcescens SE3; settings: Serratia marcescens; read-out: MIC
Streptococcus pyogenes = experiment: Antibacterial activity against Streptococcus pyogenes; settings: Streptococcus pyogenes; read-out: MIC
Enterococcus faecium = experiment: Antibacterial activity against Enterococcus faecium; settings: Enterococcus faecium; read-out: MIC
Enterobacter cloacae [10] = experiment: Antibacterial activity against Enterobacter cloacae EB5; settings: Enterobacter cloacae; read-out: MIC
Escherichia coli [11] = experiment: Antibacterial activity against Escherichia coli TEM; settings: Escherichia coli; read-out: MIC
Klebsiella pneumoniae [12] = experiment: Antibacterial activity against Klebsiella pneumoniae X26; settings: Klebsiella pneumoniae; read-out: MIC
[13] = In vitro dose required for anticholinergic activity in isolated guinea pig trachea
Escherichia coli [14] = experiment: In vitro relative hydrolysis rate against Escherichia coli IIIa
How it was run: (§2)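 Spectrophotometric hydrolysis at 265 nm, substrate exposed to partially purified cell-free β-lactamase preparations; rate expressed as percentage of the cephaloridine rate.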

Enterobacter cloacae [15] = experiment: In vitro relative hydrolysis rate against Enterobacter Ia; how it was run: as §2
Klebsiella pneumoniae [16] = experiment: In vitro relative hydrolysis rate against Klebsiella IV; how it was run: as §2
Pseudomonas aeruginosa [17] = experiment: In vivo efficacy against Pseudomonas aeruginosa infected mice treated at 1 hr and 5 hr post infection; settings: Pseudomonas aeruginosa; read-out: ED50
Staphylococcus aureus [18] = experiment: In vivo efficacy against Staphylococcus aureus infected mice treated at 1 hr and 5 hr post infection; settings: Staphylococcus aureus; read-out: ED50
Escherichia coli [19] = experiment: In vivo efficacy against Escherichia coli infected mice treated at 1 hr and 5 hr post infection; settings: Escherichia coli; read-out: ED50
Escherichia coli [20] = experiment: In vivo efficacy against Escherichia coli infections in mice; settings: Escherichia coli; read-out: MIC
Pseudomonas aeruginosa [21] = experiment: In vivo efficacy against Pseudomonas aeruginosa infections in mice; settings: Pseudomonas aeruginosa; read-out: MIC
Staphylococcus aureus [22] = experiment: In vivo efficacy against Staphylococcus aureus infections in mice; settings: Staphylococcus aureus; read-out: MIC
Pseudomonas aeruginosa [23] = experiment: In vitro relative hydrolysis rate against Pseudomonas Id; how it was run: as §2
Staphylococcus aureus [24] = experiment: In vitro relative hydrolysis rate against Staphylococcus aureus; how it was run: as §2

| SMILES | MIC (Enterobacter cloacae [1]) [µg/mL] | MIC (Escherichia coli [2]) [µg/mL] | RAP (Cavia porcellus [3]) | MIC (Klebsiella pneumoniae [5]) [µg/mL] | MIC (Pseudomonas aeruginosa [6]) [µg/mL] | MIC (Pseudomonas aeruginosa [7]) [µg/mL] | MIC (Staphylococcus aureus [8]) [µg/mL] | MIC (Staphylococcus aureus [9]) [µg/mL] | MIC (Streptococcus pneumoniae) [µg/mL] | MIC (Serratia marcescens) [µg/mL] | MIC (Streptococcus pyogenes) [µg/mL] | MIC (Enterococcus faecium) [µg/mL] | MIC (Enterobacter cloacae [10]) [µg/mL] | MIC (Escherichia coli [11]) [µg/mL] | MIC (Klebsiella pneumoniae [12]) [µg/mL] | Hydrolysis rate (Escherichia coli [14]) | Hydrolysis rate (Enterobacter cloacae [15]) | Hydrolysis rate (Klebsiella pneumoniae [16]) | ED50 (Pseudomonas aeruginosa [17]) [mg/kg] | ED50 (Staphylococcus aureus [18]) [mg/kg] | also measured |
| --- | --- | --- | --- | --- | --- | --- | --- | --- | --- | --- | --- | --- | --- | --- | --- | --- | --- | --- | --- | --- | --- |
| CO/N=C(\C(=O)N[C@@H]1C(=O)N2C(C(=O)[O-])=C(C[n+]3ccc4sc(C)nc4c3)CS[C@H]12)c1csc(N)n1 | 2 (≈ 3.67 µM) | 0.015 (≈ 0.0275 µM) | 7 | 2 (≈ 3.67 µM) | 4 (≈ 7.33 µM) | 8 (≈ 14.7 µM) | 2 (≈ 3.67 µM) | 2 (≈ 3.67 µM) | 0.015 (≈ 0.0275 µM) | 0.125 (≈ 0.229 µM) | 0.008 (≈ 0.0147 µM) | 128 (≈ 235 µM) |  |  |  |  |  |  |  |  | Kb (Cavia porcellus [4]): 603 µM |
| CO/N=C(\C(=O)N[C@@H]1C(=O)N2C(C(=O)[O-])=C(C[n+]3csc(CCO)c3C)CS[C@H]12)c1csc(N)n1 | 4 (≈ 7.43 µM) | 0.06 (≈ 0.111 µM) | 1 | 4 (≈ 7.43 µM) | 8 (≈ 14.9 µM) | 16 (≈ 29.7 µM) | 4 (≈ 7.43 µM) | 2 (≈ 3.71 µM) | 0.03 (≈ 0.0557 µM) | 0.125 (≈ 0.232 µM) | 0.03 (≈ 0.0557 µM) | 16 (≈ 29.7 µM) | 0.125 (≈ 0.232 µM) | 0.03 (≈ 0.0557 µM) | 0.03 (≈ 0.0557 µM) |  |  |  |  |  | Dose ratio [13]: 1.27 |
| CO/N=C(\C(=O)N[C@@H]1C(=O)N2C(C(=O)[O-])=C(C[n+]3cccc4sccc43)CS[C@H]12)c1csc(N)n1 | 4 (≈ 7.54 µM) | 0.06 (≈ 0.113 µM) |  | 1 (≈ 1.88 µM) | 2 (≈ 3.77 µM) | 4 (≈ 7.54 µM) | 4 (≈ 7.54 µM) | 0.5 (≈ 0.942 µM) | 0.03 (≈ 0.0565 µM) | 0.125 (≈ 0.236 µM) | 0.015 (≈ 0.0283 µM) | 128 (≈ 241 µM) | 0.25 (≈ 0.471 µM) | 0.06 (≈ 0.113 µM) | 0.03 (≈ 0.0565 µM) | 0.2 | 0.2 | 0.7 | 9.3 | 0.6 | ED50 (Escherichia coli [19]): 0.04 mg/kg; MIC (Escherichia coli [20]): 0.03 µg/mL (≈ 0.0565 µM); MIC (Pseudomonas aeruginosa [21]): 2 µg/mL (≈ 3.77 µM); MIC (Staphylococcus aureus [22]): 1 µg/mL (≈ 1.88 µM); Hydrolysis rate (Pseudomonas aeruginosa [23]): 0.2; Hydrolysis rate (Staphylococcus aureus [24]): 6.2 |
| CO/N=C(\C(=O)N[C@@H]1C(=O)N2C(C(=O)[O-])=C(C[n+]3ccc4nc(C)sc4c3)CS[C@H]12)c1csc(N)n1 | 16 (≈ 29.3 µM) |  | 5 | 1 (≈ 1.83 µM) | 8 (≈ 14.7 µM) | 8 (≈ 14.7 µM) | 4 (≈ 7.33 µM) | 1 (≈ 1.83 µM) |  | 0.25 (≈ 0.458 µM) | 0.015 (≈ 0.0275 µM) | 128 (≈ 235 µM) |  |  |  |  |  |  |  |  | Kb (Cavia porcellus [4]): 955 µM |
| CO/N=C(\C(=O)N[C@@H]1C(=O)N2C(C(=O)[O-])=C(C[n+]3cccc4ccsc43)CS[C@H]12)c1csc(N)n1 | 4 (≈ 7.54 µM) | 0.03 (≈ 0.0565 µM) |  | 4 (≈ 7.54 µM) | 4 (≈ 7.54 µM) | 8 (≈ 15.1 µM) | 2 (≈ 3.77 µM) | 1 (≈ 1.88 µM) | 0.03 (≈ 0.0565 µM) | 0.06 (≈ 0.113 µM) | 0.03 (≈ 0.0565 µM) | 128 (≈ 241 µM) | 0.125 (≈ 0.236 µM) | 0.06 (≈ 0.113 µM) | 0.03 (≈ 0.0565 µM) | 0.5 | 0.1 | 1.5 | 13.5 | 0.8 | ED50 (Escherichia coli [19]): 0.05 mg/kg; MIC (Escherichia coli [20]): 0.015 µg/mL (≈ 0.0283 µM); MIC (Pseudomonas aeruginosa [21]): 4 µg/mL (≈ 7.54 µM); MIC (Staphylococcus aureus [22]): 1 µg/mL (≈ 1.88 µM); Hydrolysis rate (Pseudomonas aeruginosa [23]): 0; Hydrolysis rate (Staphylococcus aureus [24]): 9.6 |
| CO/N=C(\C(=O)N[C@@H]1C(=O)N2C(C(=O)[O-])=C(C[n+]3ccc4ccsc4c3)CS[C@H]12)c1csc(N)n1 | 8 (≈ 15.1 µM) | 0.015 (≈ 0.0283 µM) |  | 4 (≈ 7.54 µM) | 2 (≈ 3.77 µM) | 4 (≈ 7.54 µM) | 4 (≈ 7.54 µM) | 1 (≈ 1.88 µM) | < 0.008 | 0.03 (≈ 0.0565 µM) | < 0.008 | > 128 | 0.06 (≈ 0.113 µM) | 0.03 (≈ 0.0565 µM) | 0.015 (≈ 0.0283 µM) | 0.2 | 0.7 | 6.9 | 9.5 | 0.4 | ED50 (Escherichia coli [19]): 0.02 mg/kg; MIC (Escherichia coli [20]): < 0.008 µg/mL; MIC (Pseudomonas aeruginosa [21]): 4 µg/mL (≈ 7.54 µM); MIC (Staphylococcus aureus [22]): 1 µg/mL (≈ 1.88 µM); Hydrolysis rate (Pseudomonas aeruginosa [23]): 0.4; Hydrolysis rate (Staphylococcus aureus [24]): 7.1 |
